Results on 21 compounds are retold here after ChEMBL document CHEMBL1137307, “Further studies on imidazo[4,5-b]pyridine AT1 angiotensin II receptor antagonists. Effects of the transformation of the 4-phenylquinoline backbone into 4-phenylisoquinolinone or 1-phenylindene scaffolds” (J Med Chem, 2006).

Bounds are passed on as bounds.

In data set [1] the target is T1, Angiotensin II receptor (AT-1) type-1 (Rattus norvegicus, UniProt P29089+P25095).
T1 sequence (P29089 whole entry): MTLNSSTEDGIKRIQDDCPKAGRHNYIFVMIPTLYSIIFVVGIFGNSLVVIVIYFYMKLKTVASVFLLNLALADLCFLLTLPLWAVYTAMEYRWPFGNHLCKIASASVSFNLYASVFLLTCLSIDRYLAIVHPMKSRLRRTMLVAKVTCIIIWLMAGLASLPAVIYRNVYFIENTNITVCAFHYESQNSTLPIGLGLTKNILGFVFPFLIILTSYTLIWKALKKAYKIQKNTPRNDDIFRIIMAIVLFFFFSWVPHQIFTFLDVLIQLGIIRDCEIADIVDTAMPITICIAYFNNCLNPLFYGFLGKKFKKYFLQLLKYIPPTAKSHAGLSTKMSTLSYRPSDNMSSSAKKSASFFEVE
T1 sequence (P25095 whole entry): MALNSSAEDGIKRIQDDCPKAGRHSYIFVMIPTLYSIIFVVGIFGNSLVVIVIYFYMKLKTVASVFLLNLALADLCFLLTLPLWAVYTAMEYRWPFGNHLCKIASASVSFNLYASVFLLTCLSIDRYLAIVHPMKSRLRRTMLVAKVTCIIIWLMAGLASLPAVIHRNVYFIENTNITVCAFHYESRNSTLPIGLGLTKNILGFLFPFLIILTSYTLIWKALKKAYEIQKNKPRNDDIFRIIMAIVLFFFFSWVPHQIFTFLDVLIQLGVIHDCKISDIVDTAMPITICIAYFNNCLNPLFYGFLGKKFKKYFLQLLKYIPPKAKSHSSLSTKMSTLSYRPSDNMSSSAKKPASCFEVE
Nature of the data set: Displacement of [125I]Sar1,Ile8-Ang2 from AT1 receptor in rat hepatic membrane. Type of data set: cell membranes, Liver. In short, it runs like this: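 Rat liver membranes from male Wistar rats, prepared by differential centrifugation (750g, then 50 000g), 25 µg protein per well in 50 mM Tris-HCl, 100 mM NaCl, 10 mM MgCl₂, 1 mM EDTA, bacitracin, PMSF, 0.1% BSA, pH 7.4. Nonspecific binding defined with 1 µM Ang II. Filtration read-out. IC50 given as mean ± SEM of three determinations.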
A general note: In a radioligand displacement assay an active substance lowers the binding of a labelled ligand.

Data set [2] has as its target T2, Type-1 angiotensin II receptor (Oryctolagus cuniculus, UniProt P34976).
T2 sequence (P34976 whole entry): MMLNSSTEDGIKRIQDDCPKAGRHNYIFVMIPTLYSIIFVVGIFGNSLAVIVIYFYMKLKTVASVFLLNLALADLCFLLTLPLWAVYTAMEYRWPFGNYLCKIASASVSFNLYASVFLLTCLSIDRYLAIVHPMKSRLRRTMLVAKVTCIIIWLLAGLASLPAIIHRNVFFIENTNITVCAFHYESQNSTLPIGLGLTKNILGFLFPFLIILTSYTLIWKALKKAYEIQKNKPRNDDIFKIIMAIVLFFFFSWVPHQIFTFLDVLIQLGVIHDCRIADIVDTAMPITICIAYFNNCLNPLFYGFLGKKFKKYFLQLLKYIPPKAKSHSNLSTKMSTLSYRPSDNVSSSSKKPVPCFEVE
Nature of the data set: Antagonist activity against AT1 receptor assessed as inhibition of Ang2-induced rabbit aortic strip contraction. It counts as functional. In short, it runs like this: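 Rabbit aortic strips equilibrated 1 h, washed every 10 min. An Ang II cumulative curve was run, then 30 min washout. Antagonist or vehicle applied for 60 min before a submaximal (70-80%) Ang II challenge, 5 nM in controls. One antagonist concentration per tissue. Response read as % inhibition of contraction; IC50 derived from the regression line.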

Data set [3] can be described thus: Oral bioavailability in Sprague-Dawley rat at 30 mg/kg, po. It counts as ADME, organism-based. The conditions noted are these: in vivo. In short, it runs like this:
(§1)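 Fasted Sprague-Dawley rats, 250-300 g, dosed orally or by tail-vein injection. Blood sampled at selected times and plasma analysed by HPLC. t1/2 (terminal), AUC, observed Cmax and tmax calculated from plasma concentration-time data.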

Data set [4] can be described thus: Terminal half life in Sprague-Dawley rat at 30 mg/kg, po. The conditions noted are these: in vivo, read-out: beta t1/2 (converted). Type of data set: ADME, organism-based. Also on record: dose 30 mg/kg, route oral. In short, it runs like this: as §1
Data set [5] in a line: Cmax in Sprague-Dawley rat at 30 mg/kg, po. It counts as ADME, organism-based. The following applies: in vivo. Further details: dose 30 mg/kg, route oral. Put shortly:
as §1

Data set [6] can be described thus: Tmax in Sprague-Dawley rat at 30 mg/kg, po. Type of data set: ADME, organism-based. Further details: dose 30 mg/kg, route oral. The conditions noted are these: in vivo. In short, it runs like this:
as §1

Data set [7] in a line: AUC in Sprague-Dawley rat at 30 mg/kg, po. It counts as ADME, organism-based. Further details: dose 30 mg/kg, route oral. The following applies: plasma. Put shortly: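 Fasted Sprague-Dawley rats (250-300 g) given compound orally; blood sampled at selected times after dosing, plasma analysed by HPLC, and area under the plasma concentration-time curve calculated.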
The nature of data set [8]: AUC in Sprague-Dawley rat at 3 mg/kg, iv. Type of data set: ADME, organism-based. The following applies: plasma. Further details: dose 3 mg/kg, route intravenous. Put shortly:
as §1

A short description of data set [9]: Apparent permeability from apical to basolateral side of Caco-2 cell. It counts as ADME, cell-based. The conditions noted are these: human. In short, it runs like this: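 Caco-2 cells grown in DMEM with 10% FBS on polycarbonate supports, 15-21 days at 37 °C. Compound dosed apically at 10-100 µM final in HBSS with 1% DMSO, at 37 °C, apical-to-basolateral direction. Monolayer integrity checked by [¹⁴C]mannitol permeability. Transported compound measured by HPLC-MS; Papp calculated by equation.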
In general terms: Caco-2 monolayers are a common model of the intestinal barrier.

Data set [10] is described as follows: Terminal half life in Sprague-Dawley rat at 3 mg/kg, iv. It counts as ADME, organism-based. Further details: dose 3 mg/kg, route intravenous. The following applies: in vivo, read-out: beta t1/2 (converted). In short, it runs like this:
as §1

Data set [11] is described as follows: Oral bioavailability in Sprague-Dawley rat at 10 mg/kg, po. The conditions noted are these: in vivo.

Regarding `CCCc1nc2c(C)cc(C)nc2n1Cc1ccc(C2=C(C(=O)NS(=O)(=O)c3ccccc3)C(=O)c3ccccc32)cc1`, the IC50 (usually the concentration at which inhibition is half-maximal) in [1] is 131 nM.
Still for that read-out and setting: the value for `CCCc1nc2c(C)cc(C)nc2n1Cc1ccc(-c2c(-c3nn[nH]n3)n(C)c(=O)c3ccccc23)cc1` was above 300 nM.
As to `CCc1nc2c(C)cc(C)nc2n1Cc1ccc(-c2c(-c3nn[nH]n3)cnc3ccccc23)cc1`, the values for the IC50 in data set [2] and in data set [1] were 8.9 nM and 6.9 nM, respectively. Also, the bioavailability – broadly, dose-corrected exposure relative to a reference, in per cent – in data set [3] is 49%. Also, the half-life was 60 min in [4] and 40.8 min in [10]. In data set [5], the maximum concentration (Cmax) (commonly the peak of the concentration-time curve) amounted to 4200 ng/mL. Besides, the time of peak concentration (Tmax) (commonly the time at which the peak concentration occurs) in data set [6] amounted to 30 min. The AUC (commonly concentration integrated over time) was 4400 ng·h/mL in data set [7] and 890 ng·h/mL in [8]. In addition, the Papp A→B – broadly, the apparent permeability from the apical to the basolateral side of a cell layer – in data set [9] stood at 0.1 ×10⁻⁶ cm/s.
On to `CCCc1nc2c(C)cc(C)nc2n1Cc1ccc(C2=C(C(=O)O)C(C)(O)c3ccccc32)cc1` (configuration not stated), for which the concentration for half-maximal inhibition (IC50) amounted to 33 nM in data set [2] and 11 nM in [1].
`CCCCc1nc2c(C)cc(C)nc2n1Cc1ccc(-c2c(C(=O)O)n(C)c(=O)c3ccccc23)cc1` came in with an IC50 in data set [1] of 6.2 nM. Besides, in [9], the Papp A→B turned out to be 0.01 ×10⁻⁶ cm/s.
`CCCCc1nc(Cl)c(CO)n1Cc1ccc(-c2ccccc2-c2nn[nH]n2)cc1` [LOSARTAN]: the bioavailability in data set [3] amounted to 60%. Moreover, the half-life in data set [4] is 180 min; in data set [10], 282 min. Moreover, the Cmax in [5] worked out at 27500 ng/mL. The Tmax in [6] worked out at 30 min. The AUC in data set [7] came out at 74800 ng·h/mL; in data set [8], 12400 ng·h/mL. For the same compound, in data set [9], the Papp A→B was 1.15 ×10⁻⁶ cm/s.
On to `CCCc1nc2c(C)cc(C)nc2n1Cc1ccc(-c2c(C(=O)O)c(N)nc3ccccc23)cc1`, for which the IC50 was determined as 3.3 nM in data set [2] and 4.2 nM in data set [1]. For the same compound, the AUC in data set [8] was 520 ng·h/mL. Moreover, the half-life in data set [10] was 16.8 min.
Take `CCc1nc2c(C)cc(C)nc2n1Cc1ccc(-c2c(C(=O)O)n(C)c(=O)c3ccccc23)cc1`: the values for the IC50 in [2] and in data set [1] were 4.6 nM and 5.2 nM, respectively. Further, the bioavailability in [11] worked out at 0%. In data set [8], this compound gave an AUC of 630 ng·h/mL. The Papp A→B in data set [9] amounted to 0.03 ×10⁻⁶ cm/s. Besides, the half-life in data set [10] is 13.2 min.
As for `CCCc1nc2c(C)cc(C)nc2n1Cc1ccc(C2C(C(=O)O)=C(C)c3ccccc32)cc1` (configuration not stated), the half-inhibitory concentration (IC50) in [1] is recorded as 47 nM.
Still for that read-out and setting: with `C=C1C(C(=O)O)=C(c2ccc(Cn3c(CCC)nc4c(C)cc(C)nc43)cc2)c2ccccc21` the figure was 60 nM.
Take `CCCc1nc2c(C)cc(C)nc2n1Cc1ccc(-c2c(C(=O)O)c(C)nc3ccccc23)cc1`: the IC50 worked out at 13 nM in data set [2] and 9 nM in [1]. In [8], the AUC amounted to 500 ng·h/mL. Moreover, the half-life in [10] is 19.8 min.
Compound `CCCc1nc2c(C)cc(C)nc2n1Cc1ccc(-c2c(C(=O)O)n(C)c(=O)c3ccccc23)cc1` returned an IC50 in [1] of 5.7 nM.
The same measure, in the same setting: the value for `CCCc1nc2c(C)cc(C)nc2n1Cc1ccc(C2=C(C(=O)NS(C)(=O)=O)C(=O)c3ccccc32)cc1` was 54 nM; that for `CCCc1nc2c(C)cc(C)nc2n1Cc1ccc(C2(CC(=O)O)CC(=O)c3ccccc32)cc1` (configuration not stated) was 139 nM; that for `CCCc1nc2c(C)cc(C)nc2n1Cc1ccc(C2=C(C(=O)O)C(O)(CC)c3ccccc32)cc1` (configuration not stated) was 15 nM.
Same read-out and setting: with `CCCc1nc2c(C)cc(C)nc2n1Cc1ccc(C2=C(C(=O)O)C(C)c3ccccc32)cc1` (configuration not stated) the figure was 99 nM.
Compound `CCc1nc2c(C)cc(C)nc2n1Cc1ccc(C2=C(C(=O)O)C(=O)c3ccccc32)cc1` came in with an IC50 in data set [1] of 53 nM.
On the same count and under the same terms, with `CCCCc1nc2c(C)cc(C)nc2n1Cc1ccc(-c2c(-c3nn[nH]n3)n(C)c(=O)c3ccccc23)cc1` the figure was above 300 nM; with `CCCc1nc2c(C)cc(C)nc2n1Cc1ccc(C2(C(C(=O)O)C(=O)O)CC(=O)c3ccccc32)cc1` (configuration not stated), 55 nM.
On the same count and under the same terms, the value for `CCc1nc2c(C)cc(C)nc2n1Cc1ccc(-c2c(-c3nn[nH]n3)n(C)c(=O)c3ccccc23)cc1` was above 300 nM.
In data set [1], `CCCc1nc2c(C)cc(C)nc2n1Cc1ccc(-c2c(C(=O)O)c(Cl)nc3ccccc23)cc1` gave an IC50 of 7.7 nM. This compound showed an AUC in data set [8] of 340 ng·h/mL. For the same compound, the half-life in [10] is 18 min.
